Assay type in all cases: cell-based
For test [1], the target named is T1, Adenosine receptor A3 (Homo sapiens, UniProt P0DMS8).
T1 sequence (P0DMS8 whole entry): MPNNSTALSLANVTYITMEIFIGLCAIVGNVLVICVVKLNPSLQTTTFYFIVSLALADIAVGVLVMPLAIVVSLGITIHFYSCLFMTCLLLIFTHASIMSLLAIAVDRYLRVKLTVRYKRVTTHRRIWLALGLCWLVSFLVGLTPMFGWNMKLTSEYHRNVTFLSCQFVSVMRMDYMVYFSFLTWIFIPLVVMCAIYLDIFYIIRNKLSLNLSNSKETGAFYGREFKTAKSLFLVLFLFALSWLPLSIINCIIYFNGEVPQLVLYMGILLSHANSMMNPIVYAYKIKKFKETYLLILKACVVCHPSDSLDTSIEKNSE
Description: Displacement of [3H]MRE 3008F20 from human adenosine A3 receptor expressed in CHO cells. In general terms: In a radioligand displacement assay an active substance lowers the binding of a labelled ligand.

Test [2] deals with Adenosine receptor A2a (Homo sapiens, UniProt P29274). As to the kind of experiment: Displacement of [3H]ZM241385 from human adenosine A2A receptor expressed in CHO cells. Conditions: for inhibition: concentration not given here. The method, boiled down: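 CHO-derived membranes (50 µg protein/assay) in 50 mM Tris-HCl, 10 mM MgCl2, pH 7.4, competed with at least six to eight compound concentrations for 60 min at 25 °C. Nonspecific binding defined by 1 µM ZM 241385. Bound ligand collected on GF/B filters and counted. Ki derived from IC50 via Cheng-Prusoff.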

For test [3], the target named is T2, Adenosine receptor A2b (Homo sapiens) (UniProt P29275).
T2 sequence (whole entry): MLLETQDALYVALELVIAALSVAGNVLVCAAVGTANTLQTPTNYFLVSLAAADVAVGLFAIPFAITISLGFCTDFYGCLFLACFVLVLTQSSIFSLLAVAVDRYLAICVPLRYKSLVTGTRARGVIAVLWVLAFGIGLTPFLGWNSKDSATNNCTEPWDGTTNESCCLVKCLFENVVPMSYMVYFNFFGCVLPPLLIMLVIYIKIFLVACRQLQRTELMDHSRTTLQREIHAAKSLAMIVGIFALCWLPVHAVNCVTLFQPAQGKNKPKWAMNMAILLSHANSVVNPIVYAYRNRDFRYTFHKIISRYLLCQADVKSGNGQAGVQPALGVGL
As to the kind of experiment: (§1) Displacement of [3H]MRE 2029F20 from human adenosine A2B receptor expressed in CHO cells. Also on record: concentration or dose not given beside the values. Conditions: concentration not given here. In a few lines:
(§2)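 Run 60 min at 25 °C in 50 mM Tris-HCl, 10 mM MgCl2, 1 mM EDTA, 0.1 mM benzamidine, pH 7.4, with 2 IU/mL adenosine deaminase, 40 nM radioligand and CHO membranes (20 µg protein/assay). At least six to eight test concentrations. Nonspecific binding with 100 µM NECA. Filtration and counting, Ki by Cheng-Prusoff.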

The target of test [4] is T3, Adenosine receptor A2b (Homo sapiens, UniProt P29275).
T3 sequence (P29275 whole entry): T2 sequence (whole entry)
Described as §1. The method, boiled down:
as §2

The target of test [5] is T4, Adenosine receptor A1 (Homo sapiens, UniProt P30542).
T4 sequence (P30542 whole entry): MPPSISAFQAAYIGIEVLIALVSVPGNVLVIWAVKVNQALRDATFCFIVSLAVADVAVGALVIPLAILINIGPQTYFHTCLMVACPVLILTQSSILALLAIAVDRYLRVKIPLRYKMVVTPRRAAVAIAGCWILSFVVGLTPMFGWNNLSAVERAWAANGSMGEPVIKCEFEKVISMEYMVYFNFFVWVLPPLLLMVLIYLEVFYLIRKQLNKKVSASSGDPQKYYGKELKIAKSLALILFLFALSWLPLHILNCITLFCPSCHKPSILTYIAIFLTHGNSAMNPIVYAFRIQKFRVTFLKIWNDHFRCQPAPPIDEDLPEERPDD
As to the kind of experiment: (§3) Displacement of [3H]DPCPX from human adenosine A1 receptor expressed in CHO cells. The method, boiled down: (§4)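 Membranes from transfected CHO cells (50 µg protein/assay) in 50 mM Tris-HCl pH 7.4, incubated 120 min at 25 °C with 1 nM radioligand and at least six to eight test concentrations. Nonspecific binding with 10 µM CHA. Filtration on GF/B filters and scintillation counting. Ki from IC50 by Cheng-Prusoff, nonlinear least-squares fitting.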

Test [6] addresses T5, Adenosine receptor A1 (Homo sapiens) (UniProt P30542).
T5 sequence (whole entry): T4 sequence (P30542 whole entry)
Described as §3. Further details: concentration or dose not given beside the values. The settings on record: concentration not given here. The method, boiled down:
as §4

Structures are written as SMILES.

Chain of Adenosine receptor A2a (P29274 whole entry): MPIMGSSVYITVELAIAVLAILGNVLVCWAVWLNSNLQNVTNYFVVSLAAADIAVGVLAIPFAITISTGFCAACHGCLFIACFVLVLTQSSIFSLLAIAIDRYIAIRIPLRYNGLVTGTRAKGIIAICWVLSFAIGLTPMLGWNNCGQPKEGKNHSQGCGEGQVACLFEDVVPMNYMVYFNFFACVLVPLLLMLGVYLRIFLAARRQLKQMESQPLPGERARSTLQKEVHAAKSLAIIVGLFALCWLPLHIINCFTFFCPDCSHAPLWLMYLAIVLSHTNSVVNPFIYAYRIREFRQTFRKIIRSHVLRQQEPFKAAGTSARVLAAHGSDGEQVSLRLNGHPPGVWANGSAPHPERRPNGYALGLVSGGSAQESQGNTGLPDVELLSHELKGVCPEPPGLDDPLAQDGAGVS

Compound `CCOC(=O)c1c(C)nc(-c2ccccc2)c(C(=O)OCC)c1CC` showed a Ki in test [1] of 180 nM.
The same measure, in the same setting: under `Cc1cccnc1-c1nc(NC(=O)Nc2ccccc2)c2ccccc2n1` stands 260 nM; under `CCCOC(=O)c1c(C)nc(-c2ccccc2)c(C(=O)OCC)c1C`, 210 nM.
In test [1], `CCn1cc2c(nc(NC(=O)Nc3ccccc3OC)n3nc(-c4ccco4)nc23)n1` had an inhibition constant (Ki) of 0.56 nM.
Regarding `O=C(Nc1ccncc1)Nc1nc2nn(CCCO)cc2c2nc(-c3ccco3)nn12`, the Ki is > 1000 nM in test [2], > 1000 nM in test [4], 2 nM in test [1] and 350 nM in test [5]. The inhibition in test [2] stood at 95%; in test [3] it was 73%.
On to `O=C(Nc1cccnc1)Nc1nc2nn(CCO)cc2c2nc(-c3ccco3)nn12`, for which the Ki in test [2] is > 1000 nM; in test [4], > 1000 nM; in test [1] it was 34 nM; in test [5] it was > 1000 nM. Moreover, the inhibition in test [2] is 93%; in test [3], 99%; in test [6], 92%.
`O=C(Nc1ccncc1)Nc1nc2nn(CCO)cc2c2nc(-c3ccco3)nn12`: the Ki in test [2] is > 1000 nM; in test [4], > 1000 nM; in test [1], 5.1 nM; in test [5] it was > 1000 nM. Besides, the inhibition is 96% in test [2], 71% in test [3] and 74% in test [6].
For the compound `CCCOC(=O)c1c(CC)nc(-c2cccc(Cl)c2)c(C(=O)OCCC)c1CC`, in test [1], the affinity corresponds to a Ki of 7.9 nM.
In test [1], `CCn1cc2c(n1)N=C(NC(=O)Nc1ccc(C)cc1)N1N=C(c3ccco3)NC21` (stereo unspecified) yielded a Ki of 0.14 nM.
In test [1], `CCn1cc2c(nc(NC(=O)Nc3ccc(F)cc3)n3nc(-c4ccco4)nc23)n1` yielded an inhibition constant (Ki) of 0.86 nM.
For the compound `CCOC(=O)c1c(-c2ccccc2)nc(CC)c(C(=O)SCC)c1CC`, the Ki in test [1] is 13.4 nM.
Same read-out and setting: under `CCCOC(=O)c1c(-c2ccccc2)nc(CC)c(C(=O)OCC)c1CCC` stands 19 nM.
Take `O=C(Nc1ccccc1)Nc1ncnc2ccccc12`: the Ki in test [1] (cho) came to 1200 nM.
In test [1], `CCCc1c(C(=O)SCC)c(C)nc(-c2ccccc2)c1C(=O)OCC` gave a Ki of 194 nM.
`CCCOC(=O)c1c(-c2ccccc2)nc(CC)c(C(=O)OCC)c1CC` yielded an inhibition constant (Ki) in test [1] of 8.3 nM.
Regarding `CCOC(=O)c1c(CC)c(C(=O)OCC)c(-c2ccccc2)[n+](C)c1C`, the affinity in test [1] corresponds to a Ki of 380 nM.
Turning to `O=C(Nc1ccncc1)Nc1nc2nn(CCCOCc3ccccc3)cc2c2nc(-c3ccco3)nn12`, the Ki in test [2] is > 1000 nM; in test [4] it was > 1000 nM; in test [1] it was 14 nM; in test [5], > 1000 nM. The inhibition in test [2] was found to be 89%; in test [3], 66%; in test [6], 74%.
`CCOC(=O)c1c(CC)nc(-c2ccccc2)c(C(=O)OCC)c1CC` gave a Ki in test [1] of 120 nM.
Consider `O=C(Nc1cccnc1)Nc1nc2nn(CCOCc3ccccc3)cc2c2nc(-c3ccco3)nn12`, for which the Ki in test [2] was > 1000 nM; in test [4] it was > 1000 nM; in test [1] it was 9 nM; in test [5] it was > 1000 nM. Further, the inhibition in test [2] was determined as 82%; in test [3], 58%; in test [6], 85%.
For `O=C(Nc1ccncc1)Nc1nc2nn(CCOCc3ccccc3)cc2c2nc(-c3ccco3)nn12`, the Ki in test [2] was > 1000 nM; in test [4], > 1000 nM; in test [1], 27 nM; in test [5], > 1000 nM. The inhibition in test [2] amounted to 97%; in test [3] it was 65%; in test [6], 71%.
Regarding `CCOC(=O)c1c(-c2ccccc2)nc(C)c(C(=O)SCC)c1C`, affinity in test [1] was put at a Ki of 20 nM.

What is called Ki is the dissociation constant of the complex between target and ligand, obtained from inhibition or displacement. Usually inhibition stands for the drop in the measured response relative to a control, in per cent.

The record behind these values is ChEMBL document CHEMBL1138915, “Pharmacophore based receptor modeling: the case of adenosine A3 receptor antagonists. An approach to the optimization of protein models” (J Med Chem, 2006).
